# Compound activity from PubChem.
# Rows were chosen to be rich in hits. Some 2.6% of all compounds tested hit in one or more screens of this group.
# Vif imaging = inhibitors of HIV Vif | HEK293T cells, Vif self-association by quenched fluorescence, imaging, 24 h | actives 0.35% (n = 340,000) | inhibition, % at 7.49 µM; in the data active = inhibition above about 50%, passing the limit was not always enough; inconclusive = no clear call, values can overlap the other calls; inactive = below about 31%
# FN deposit inh = fibronectin deposition inhibition; AID 743247; AH1F fibroblasts, Alexa488-fibronectin deposition fluorescence, overnight; inhibition, % at 12.6 µM; actives 0.086% (n = 350,000);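 active = mean inhibition across replicates of 30% or more, regardless of how many single replicates reach that level; inconclusive = mean under 30% yet at least half of replicates reach 30%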
#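 Measured by – fluorescence 485/525 nm · System – AH1F fibroblast monolayer, labelled fibronectin deposition · Amount – 10000 cells per well · Buffer or medium – serum-reduced DMEM (2% serum) · Doses – single dose, pinned · Also added – fluorescent fibronectin at 24 nM final · Schedule – 1 h cell attachment, overnight exposure to compound and label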
# S100A4 inh HTS = S100A4-myosin IIA interaction inhibition | P26447 | S100A4/TAMRA-MyoIIA peptide fluorescence polarization | inhibition, % at 10.7 µM | actives 0.14% (n = 360,000) | AID 652163;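 active = mean inhibition of at least 70% across replicates, with every replicate also reaching that level; inconclusive = mean inhibition reaches 70% but some replicates fall short; inactive = mean inhibition below 70%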
# Target sequence (P26447 whole entry, looked up): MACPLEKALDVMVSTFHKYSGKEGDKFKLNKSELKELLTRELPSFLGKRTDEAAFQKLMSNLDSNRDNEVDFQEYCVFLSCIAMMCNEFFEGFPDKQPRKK
#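 Material: S100A4 monomer (human). Medium: Calcium-containing HEPES buffer, pH 7.2. Probe or stimulus: labelled myosin peptide probe, 5 nM. Compound dosing: one concentration per compound. Timing: polarization read 5 min after assay mix addition, stable 5–60 min. Benchmarks: DMSO as neutral control, TFP as positive control.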
# rRNA inh HTS = selective bacterial rRNA inhibition in E. coli; E. coli WT GFP vs humanized-ribosome RFP mutants, fluorescence, 24 h; stronger effect = lower value; DMSO median 0, no signal -100; GFP signal change (wild-type ribosome), % (no concentration beside the values); actives 1.6% (n = 350,000);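 active = significant combined selectivity score with lowered wild-type GFP, culture density cut under 30%, mutant RFP and density less affected; inactive = any of these conditions unmet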
# miR-122 sensor = miR-122 inhibition in Huh7 cells; Huh7 miR-122 Renilla luciferase sensor, 48 h; neutral wells = 0, positive control = 100; activation (reporter increase), % at 12.5 µM; actives 0.3% (n = 340,000); AID 602342;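 active = mean replicate activation score at least 90 and every replicate individually at or above 90; inconclusive = only one of the two criteria met; inactive = neither criterion met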;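 also: higher luciferase means less miR-122 activity so hits act as miR-122 inhibitors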
# HIV Env fusion = inhibitors of HIV Env-mediated cell fusion; HeLa-JRFL Env/CEM21 cell fusion, luciferase; inhibition, % at 12.3 µM; actives 1.1% (n = 360,000); AID 651610;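 active = mean replicate inhibition score of at least 50 and every replicate individually at or above 50; inconclusive = only one of the two criteria met; inactive = mean below 50 and not all replicates reaching 50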
# AID977621 = growth inhibition of wild-type GFP E. coli, dose response, H69 mutant RFP, cherry-pick; E. coli wild-type GFP strain growth, fluorescence, 24 h; AID 977621; 1,900 tested, under 10 active; shares compounds with rRNA inh HTS; activity change, negative = inhibition at 50 µM;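 active = Wild-type ribosome reporter drop at least double the humanized mutant ribosome reporter drop, growth loss under a set limit; inconclusive = no clear call, values can overlap the other calls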;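 also: wild-type GFP and H69 mutant RFP strains grown together 50/50 in each well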
# AID977628 = E. coli growth inhibition, wild-type GFP versus h24 humanized RFP strain, dose response, h24 mutant RFP vs wild-type GFP, cherry-pick; shares compounds with rRNA inh HTS; E. coli WT GFP strain growth, fluorescence, 24 h; activity change, negative = inhibition at 50 µM; 1,900 tested, under 10 active;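 active = compound lowering the normal-ribosome reporter at least twice as much as the humanized-ribosome reporter, growth loss under a set limit; inconclusive = no clear call, values can overlap the other calls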;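 also: wild-type GFP and h24 humanized RFP strains co-cultured 1 to 1 per well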
# Numbers stand for hits; . = inactive; ? = inconclusive; / = no result shown.
SMILES,Vif imaging,FN deposit inh,S100A4 inh HTS,rRNA inh HTS,miR-122 sensor,HIV Env fusion,AID977621,AID977628
COc1ccccc1C(=O)NCCC(=O)Nc1nc2ccccc2[nH]1,.,.,.,.,.,/,/,/
CC(C)NC(=O)N(C)C[C@H]1Oc2ncc(-c3cncnc3)cc2C(=O)N([C@@H](C)CO)C[C@@H]1C,/,.,.,.,/,.,/,/
CC(C)NC(=O)N[C@H]1CC[C@@H](CCNC(=O)C2CCOCC2)O[C@@H]1CO,/,.,.,.,.,.,/,/
CN(C(=O)COc1ccccc1C(=O)NCCOc1ccccc1)c1ccccc1,.,.,.,-19.0,/,.,.,/
O=C(Nc1ccccc1Cl)ON=C1c2ccccc2-c2ccccc21,.,/,/,/,/,/,/,/
Cc1cccc(C(=O)NCC(=O)NCCSc2ccc(Br)cc2)c1,.,.,.,-22.3,.,.,.,/
C[C@@H]1CN([C@@H](C)CO)C(=O)c2cc(NC(=O)Nc3cccc4ccccc34)ccc2O[C@@H](C)CCCCO[C@@H]1CN(C)C,/,/,/,.,.,.,.,?
C[C@H](CO)N1C[C@H](C)[C@H](CN(C)Cc2ccc(C(=O)Nc3ccccc3N)cc2)Oc2ccc(NS(=O)(=O)c3ccc(Cl)cc3)cc2CC1=O,/,/,.,.,/,/,/,/
O=C(Nc1ccncc1)c1ccc(S(=O)(=O)Nc2ccccc2)cc1,.,.,.,-23.1,.,.,.,?
Cc1ccc(-c2csc3nc[nH]c(=O)c23)c(C)c1,.,.,.,.,.,.,/,/
COCC(=O)N1CC2(CCN(Cc3cncnc3)CC2)c2c(n(C)c3cc(OC)ccc23)[C@@H]1CO,/,/,/,.,/,/,/,/
O=C(COC(=O)c1ccc(O)cc1)Nc1ccccc1,/,.,.,-21.3,/,.,.,.
CC(=O)Nc1ccc2c3c(cccc13)C(=O)N(c1ccccc1)C2=O,.,.,.,.,/,.,/,/
CCOC(=O)c1c(NC(=O)CN2CCC(C)CC2)sc(C)c1C,.,.,.,-21.2,.,.,.,.
CN(C)S(=O)(=O)c1ccc(Cl)c(C(=O)OCC(=O)NC(=O)c2cccn2C)c1,.,.,.,-21.3,/,?,.,.
Cc1cccc(C)c1OCC(O)CN1CCN(c2ccccn2)CC1 (stereo not given),.,.,.,.,.,.,/,/
O=C(C[C@H]1CC[C@H]2[C@@H](COC[C@@H](O)CN2C(=O)c2cccnc2)O1)NCc1ccc(Cl)cc1,/,.,.,.,.,.,/,/
Cc1noc(C)c1S(=O)(=O)Nc1cccc2c1O[C@H](CN(C)S(=O)(=O)c1ccccc1)[C@H](C)CN([C@@H](C)CO)C2=O,/,/,.,.,.,.,/,/
COc1ccccc1N(C)S(=O)(=O)c1ccc(Cl)c(C(=O)NC2=NCCS2)c1,.,.,.,-29.8,.,.,.,?
Cc1ccc2oc(C(=O)N(C)Cc3ccc(C)o3)c(C)c2c1,.,.,.,-30,.,.,.,.
Cc1ccccc1-c1nc(CS(=O)(=O)CC(=O)N2CCCCC2)c(C)o1,.,.,.,-19.1,.,.,.,.
C[C@H]1CN([C@@H](C)CO)C(=O)Cc2cc(NS(=O)(=O)c3cn(C)cn3)ccc2O[C@H]1CN(C)Cc1ccc(C(=O)Nc2ccccc2N)cc1,/,.,.,.,/,/,/,/
Cc1ccc(NC(=O)Nc2ccc(C(=O)N3CCOCC3)cc2)cc1,.,.,/,/,.,.,/,/
C[C@@H]1CCCCO[C@@H](CN(C)C)[C@@H](C)CN([C@@H](C)CO)C(=O)c2cc(NC(=O)Nc3cccc4ccccc34)ccc2O1,/,/,.,.,.,.,.,?
Cc1cc(NC(=O)c2cccc(Oc3ccccc3)c2)n[nH]1,/,.,.,-22,/,.,/,?
SMILES,Vif imaging,FN deposit inh,S100A4 inh HTS,rRNA inh HTS,miR-122 sensor,HIV Env fusion,AID977621,AID977628
O=[N+]([O-])c1ccc(NCCNCCOc2nonc2-c2ccccc2)c([N+](=O)[O-])c1,.,.,.,-21.0,.,.,.,.
CO[C@H]1CN(C)C(=O)c2ccc(NC(C)=O)cc2OC[C@@H](C)N(C(=O)Cc2ccccn2)C[C@@H]1C,/,.,.,.,/,.,/,/
CN1C(=O)c2cc(NC(=O)c3ccc(Cl)cc3)ccc2OC[C@H]2O[C@@H](CC(=O)O)CC[C@H]21,/,.,/,.,.,.,/,/
CCC(=O)Nc1ccc2c(c1)OC[C@H](C)N(Cc1ccncc1)C[C@H](C)[C@@H](OC)CN(C)C2=O,/,.,.,.,.,.,/,/
O=S(=O)(NCc1ccc2c(c1)OCO2)c1ccc2c(c1)oc1ccccc12,.,/,.,-19.2,.,/,.,/
Cc1ccc2sc(N(CCCN(C)C)C(=O)c3ccc(S(=O)(=O)N4CCc5ccccc5C4)cc3)nc2c1C,.,.,.,-29.3,.,/,.,.
COCC(=O)Nc1ccc2c(c1)OC[C@H](C)N(Cc1ccccc1)C[C@@H](C)[C@@H](OC)CN(C)C2=O,/,.,.,.,.,/,/,/
Cc1ccc(C(=O)N2c3ccccc3NC(=O)C2C)cc1 (stereo not given),.,.,.,.,/,.,/,/
O=C(Cc1cccc(NC(=O)C2CCN(C(=O)CCc3ccccc3)CC2)c1)Nc1cccc(C(=O)N2CCCC2)c1,.,.,.,-18.8,.,.,.,/
COc1ccc(-c2nc(C3CCCCC3)no2)cc1OC,.,/,.,-19.1,.,/,.,.
C[C@H]1CN([C@@H](C)CO)C(=O)CCCn2cc(nn2)CO[C@H]1CN(C)C(=O)Nc1cccc(Oc2ccccn2)c1,/,.,/,.,.,/,/,/
O=C(Nc1ccccc1)c1ccc(S(=O)(=O)NCC2CCCO2)cc1 (stereo not given),.,/,/,/,.,/,/,/
NS(=O)(=O)c1ccc(CCNC(=O)CCCCCNc2nc(=S)[nH]c3ccccc23)cc1,/,.,.,-22,/,.,.,.
CCN(CC)c1ccc(C(=O)NNC(=O)CCNC(=O)c2ccccc2)cc1,.,.,.,.,.,/,/,/
C[C@H]1CCCCO[C@H](CN(C)S(=O)(=O)c2cccs2)[C@@H](C)CN([C@@H](C)CO)C(=O)c2cc(NC(=O)c3ccccc3)ccc2O1,/,/,/,.,.,.,/,/
COc1cccc(-c2ccc(SCc3ccccn3)nn2)c1,.,/,.,-22.6,/,.,/,?
C[C@@H]1CN([C@@H](C)CO)S(=O)(=O)c2ccc(-c3ccccc3F)cc2O[C@H]1CN(C)Cc1ccncc1,/,.,.,.,.,.,/,/
C=CCN(c1ccccc1)S(=O)(=O)c1cccc2cccnc12,.,.,.,-24.2,.,.,.,/
